Measurements gathered from unrelated publications.
Each line is one published result; the experiments were not run side by side.

O=C(CS(=O)(=O)O)Nc1ccc(N2CCOCC2)c(Br)c1 — clearance (CD-1 mouse; blood; intravenous; 2 mg/kg): 62 mL/min/kg
COc1cc(C(=O)N2CCC(N3CCN(C)CC3)CC2)ccc1Nc1ncc2c(n1)N(C)c1ccccc1C(=O)N2C — clearance (mouse; plasma; intravenous; 1 mg/kg): 5.6 mL/min/kg
CCc1cc(OC)c2nccc(N3CCc4c(cc(Cn5ccnc5)cc4-c4cn(C)nc4C(F)(F)F)C3=O)c2c1 — clearance (male CD-1 mouse; plasma; intravenous; 3 mg/kg): 16 mL/min/kg
CC(C)c1cnn2c(NCc3ccccc3)cc(NC[C@H]3CCNC[C@@H]3O)nc12 — clearance (male CD-1 mouse; plasma; intravenous; 10 mg/kg): 78 mL/min/kg
CCc1cc(C(=O)NC)c2nccc(N3CCc4c(cc(Cn5ccnc5)cc4-c4cn(C)nc4C(F)(F)F)C3=O)c2c1 — clearance (male CD-1 mouse; plasma; intravenous; 3 mg/kg): 12 mL/min/kg
CN(C)c1ccc(-c2cc(=O)c3ccc(O)c(O)c3o2)cc1 — clearance (mouse; plasma; intravenous; 1 mg/kg): 168 mL/min/kg
CC[C@H](C)[C@@H]1NC(=O)[C@@](C)(NC(=O)[C@H](CCCNC(=N)N)NC(=O)[C@H](CC(C)C)NC(=O)[C@@H](NC(=O)[C@H](CCC(N)=O)NC(=O)[C@H](CC(C)C)NC(C)=O)[C@@H](C)O)CCCC=CCCC[C@@](C)(C(=O)N[C@@H](CC(C)C)C(=O)N[C@@H](Cc2ccc3ccccc3c2)C(N)=O)NC(=O)[C@H](CCCNC(=N)N)NC(=O)[C@H](CCC(N)=O)NC1=O — clearance (male BALB/c mouse; plasma; intravenous; 15 mg/kg): 0.96 mL/min/kg
OC[C@H]1O[C@@H](c2ccc(Cl)c(Cc3ccc(O[C@H]4CCOC4)cc3)c2)[C@H](O)[C@@H](O)[C@@H]1O — clearance (CD-1 mouse; plasma; intravenous; 5 mg/kg): 51.6 mL/min/kg
CC(C)(C)c1ccc(O)c(CN(Cc2cc(C(C)(C)C)ccc2O)C2CCC(NC(N)=O)CC2)c1 (stereo not shown) — clearance (male C57BL/6 mouse; plasma; oral; 10 mg/kg; single dose): 32.3 mL/min/kg
O=C(Nc1ccc(Cl)c(Cl)c1)c1ccc(N2CCNCC2)c([N+](=O)[O-])c1 — clearance (male mouse; plasma; oral; 10 mg/kg): 53.5 mL/min/kg
Cc1c(Br)cc(NC(=O)C(c2ccccc2)S(=O)(=O)O)cc1Br (stereo not shown) — clearance (CD-1 mouse; blood; intravenous; 2 mg/kg): 34.9 mL/min/kg
CNCCN(C)c1cc(C#N)cc(CCc2cc(C)cc(N)n2)c1 — clearance (male BALB/c mouse; brain; intravenous; 2 mg/kg): 21 mL/min/kg
C=C(C[C@H](N)C(=O)O)C(=O)NCc1ccc(F)cc1 — clearance (male CD-1 mouse; plasma; intravenous; 2.5 mg/kg): 29.4 mL/min/kg
COc1ccc2cc(CCC[18F])ccc2c1 — clearance (male BALB/c mouse; plasma; intravenous): 0.25 mL/min
CC(C)N1Cc2cc(C(F)(F)F)ncc2C2=CN=C(NCc3c(F)ccc4c3CCO4)N3C=NC(C1=O)C23 (stereo not shown) — clearance (male CD-1 mouse; plasma; intravenous; 2 mg/kg): 1.71 mL/min/kg
CNC(=O)c1cc(OC)cc2c(N3CCc4c(cc(Cn5ccnc5)cc4-c4cn(C)nc4C(F)(F)F)C3=O)ccnc12 — clearance (male CD-1 mouse; plasma; intravenous; 3 mg/kg): 15 mL/min/kg
CCO[C@H]1CCN(Cc2c(OC)cc(C)c3[nH]ccc23)[C@H](c2ccc(C(=O)O)cc2)C1 — clearance (C57BL/6 mouse; plasma; intravenous; 1 mg/kg): 16 mL/min/kg
Cc1noc(C)c1-c1ccc2nc(N3CCN(CCN(C)C)CC3)nc(N3CCOC[C@@H]3c3ccccc3)c2c1 — clearance (CD-1 mouse; plasma; intravenous; 2 mg/kg): 62.3 mL/min/kg
COc1nc(-c2cc(C)c(N[C@@H](C)c3c(F)cc(F)cc3F)nn2)ccc1-n1cnc(C)c1 — clearance (male CD-1 mouse; plasma; intravenous; 1 mg/kg; single dose): 6.33 mL/min/kg
